According to paper PMC7306618 (CPT: Pharmacometrics & Systems Pharmacology, 2020):
Several values for one entry are separate records, joined by “and”; a condition that tells them apart may be missing. Equal entries are not always repeated. Blank lines part the entries; values can stand above or below the compound they belong to.

Assays:
[1] = system: OATP1B; details: rosuvastatin + fenebrutinib vs rosuvastatin alone; cited from earlier work
[2] = Physicochemical properties of fenebrutinib
[3] = Phase I PK of fenebrutinib; type: in vivo, human
Summary of the method: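 Oral dosing in phase I studies as solution, capsule (single and multiple-day) and 200 mg tablet. Plasma concentration–time data were used to estimate total clearance and apparent steady-state volume of distribution (Vss/F).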

[4] = biological target: T1, human BCRP (Homo sapiens, UniProt Q9UNQ0); details: read-out: IC50 BCRP‐mediated efflux; cited from earlier work
T1 sequence (Q9UNQ0 1-655): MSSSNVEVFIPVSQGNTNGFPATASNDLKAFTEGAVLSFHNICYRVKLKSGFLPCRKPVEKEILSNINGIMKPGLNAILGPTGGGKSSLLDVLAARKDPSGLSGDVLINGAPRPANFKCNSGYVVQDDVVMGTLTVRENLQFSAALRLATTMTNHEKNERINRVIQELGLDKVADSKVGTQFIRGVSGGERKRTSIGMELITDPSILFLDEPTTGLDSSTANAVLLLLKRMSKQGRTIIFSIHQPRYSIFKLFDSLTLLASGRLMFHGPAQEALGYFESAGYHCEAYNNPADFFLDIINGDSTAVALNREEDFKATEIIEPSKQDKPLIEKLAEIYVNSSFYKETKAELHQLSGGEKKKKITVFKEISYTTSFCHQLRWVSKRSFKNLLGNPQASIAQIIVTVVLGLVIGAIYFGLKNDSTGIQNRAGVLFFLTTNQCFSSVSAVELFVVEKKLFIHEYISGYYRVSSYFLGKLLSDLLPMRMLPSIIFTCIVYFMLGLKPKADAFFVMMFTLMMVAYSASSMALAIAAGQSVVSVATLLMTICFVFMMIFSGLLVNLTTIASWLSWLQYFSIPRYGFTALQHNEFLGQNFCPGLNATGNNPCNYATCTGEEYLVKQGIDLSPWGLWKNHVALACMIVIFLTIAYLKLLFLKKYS

[5] = system: CYP3A; assay: Clinical DDI study Part 4: effect of itraconazole on fenebrutinib PK; type: in vivo, human; details: 200 mg itraconazole solution once daily × 8 days; fenebrutinib 100 mg
[6] = type: in vivo, dogs; details: dog, oral tablets, co‐administration with H‐β‐CD
[7] = Fenebrutinib PBPK model parameters; set-up: species or system human
[8] = system: CYP3A; details: time‐dependent inhibition, cited from earlier work
[9] = Free fraction in plasma and blood/plasma partition ratio; type: in vitro ADME
[10] = Fenebrutinib–H‐β‐CD complexation in vitro; type: physicochemical; details: estimated from in vitro experiment
[11] = biological target: T1, human BCRP; assay: Inhibition of BCRP-mediated efflux in MDCKII cells; type: cell-based
Summary of the method: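 Unbound inhibition constants (OATP1B1/1B3 uptake; BCRP efflux) derived as in vitro IC50/2, then corrected by plasma unbound fraction. This was done because the unbound fraction in the transporter incubation was not measured. Values served as gut and liver transporter inputs to the PBPK model.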

[12] = Human mass balance study; type: in vivo
[13] = MDCK cell monolayer apparent permeability; type: in vitro ADME, Canine; details: dog, MDCK
Summary of the method: (§1)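 Apparent permeability of test compound measured across MDCK monolayers alone and at various H‐β‐CD concentrations. These included a 46:1 H‐β‐CD:compound molar ratio, matching ~8 g H‐β‐CD per oral-solution dose with a 100 mg tablet. Change expressed relative to no H‐β‐CD. MDCK Papp was also scaled (scalar 3.9) to human jejunal Peff.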

[14] = system: Madin‐Darby Canine Kidney (MDCK) cell monolayer; assay: MDCK cell monolayer apparent permeability; type: in vitro ADME; details: molar ratio H‐β‐CD to fenebrutinib 46:1
Summary of the method: as §1

[15] = system: OATP1B1/3 and BCRP; details: fenebrutinib 200 mg twice daily for 10 days; cited from earlier work

pK a1 ([2]; diprotic base): 5 | pK a2 ([2]; diprotic base): 3.7 | logP ([2]; octanol/water): 3.3 | pH solubility profile ([2]; pH 2.3): 35.9 | pH solubility profile ([2]; pH 2.6): 5.67 | pH solubility profile ([2]; pH 3.0): 1.44 | pH solubility profile ([2]; pH 3.8): 0.032 | pH solubility profile ([2]; pH 5.0): 0.001 | pH solubility profile ([2]; pH 6.1): 0.001 | CL/F ([3]; estimated from phase I PK data): ~ 80 L/hour | Vd/F ([3]; human, plasma, oral): ~13.4 L/kg | Observed change in Tmax with itraconazole [5]: delay | Observed decrease in Cmax with itraconazole [5]: ~ 11% and 11% | Observed increase in AUC0‐t with itraconazole [5]: 2.28 fold and ~ 2.3 fold | Apparent rate and extent of absorption in the presence of H‐β‐CD [6]: substantially decreased | Hepatic clearance as share of total CL ([7]; assigned in model): ~ 95% | clearance ([7]; human): 18.3 mL/min | B/P [9]: 0.61 | Kcomplex with H‐β‐CD [10]: 27000 M⁻¹ | Ki [11]: 0.926 µM | Share of elimination through metabolic pathway (f m) [12]: > 90% | Papp [13]: 15.1 ×10⁻⁶ cm/s | Decrease in Papp relative to that without H‐β‐CD [14]: ~ 15 fold
Compound: C[C@H]1CN(C2COC2)CCN1c1ccc(Nc2cc(-c3ccnc(N4CCn5c(cc6c5CC(C)(C)C6)C4=O)c3CO)cn(C)c2=O)nc1 [fenebrutinib]
Effect of multiple doses on plasma concentration‐time profiles of CP‐I and CP‐III [1]: comparable | IC50 [4]: 9.4 µM | Ki ([8]; read-out: CYP3A TDI K I (apparent)): 7.9 µM | CYP3A TDI K inact [8]: 0.684 h⁻¹ | CYP3A k inact [8]: 0.0114 min⁻¹

Compound: CC(C)c1nc(N(C)S(C)(=O)=O)nc(-c2ccc(F)cc2)c1/C=C/[C@@H](O)C[C@@H](O)CC(=O)O [rosuvastatin]
Observed increase in AUC0–t with fenebrutinib [15]: ~2.6 fold | Observed increase in Cmax with fenebrutinib [15]: ~ 5 fold
